Measurements taken from ChEMBL document CHEMBL5724801, “EUbOPEN Chemogenomics Library - Multiplex” (2024).
“And” between values parts separate entries of the source, which are not always exact repeats. Equal entries are not always repeated.

Assays:
HEK-293T = assay: Multiplex assay against HEK293T; format: toxicity, cell-based; conditions: human
In short: (§1)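 Values for tubulin, mitochondrial-mass and membrane-permeability phenotypes are per cents of cells with healthy nuclei. These cells were identified by CellPathfinder machine-learning gating of live cells that had been stained at seeding with Hoechst33342, BioTracker Green Microtubule Cytoskeleton Dye, MitoTracker Red and Annexin V Alexa Fluor 680 and imaged on a CQ1 microscope at 37°C and 5% CO2 after compound addition. The gating first set Hoechst high-intensity objects apart from normal cells, then split normal cells into healthy, pyknosed or fragmented nuclei, and pyknosed cells into mitotic or apoptotic.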

Fibroblast = assay: Multiplex assay against human fibroblast; format: toxicity, cell-based; in short: as §1
[1] = 12 h, 1 µM, compound concentration 1 uM
[2] = 12 h, 10 µM, compound concentration 10 uM
[3] = 24 h, 1 µM, compound concentration 1 uM
[4] = 24 h, 10 µM, compound concentration 10 uM
[5] = 48 h, 1 µM, compound concentration 1 uM
[6] = 48 h, 10 µM, compound concentration 10 uM

## Cc1cc(=O)n(C)c2cc(N3C(=O)CC[C@H](NS(=O)(=O)CC(C)C)[C@H]3c3ccc(Cl)cc3)ccc12
HEK-293T; [1]
  Population Apoptotic (%): 43% and 63%
  Population Fragmented Nuclei (%): 7% and 6%
  Population Healthy Nuclei (%): 83% and 78%
  Population Hoechst High Intensity Objects (%): 8% and 6%
  Population Membrane Permeable-Phenotype (%): 0%
  Population Mitochondria Different-Phenotype (%): 41% and 53%
  Population Mitotic Cells (%): 56% and 36%
  Population Normal (%): 91% and 93%
  Population Pyknosed Nuclei (%): 8% and 14%
  Population Tubulin-Different-Phenotype (%): 32% and 14%
  Total Cell Count: 454 and 265
HEK-293T; [2]
  Population Apoptotic (%): 47% and 50%
  Population Fragmented Nuclei (%): 4% and 6%
  Population Healthy Nuclei (%): 70% and 66%
  Population Hoechst High Intensity Objects (%): 11% and 16%
  Population Membrane Permeable-Phenotype (%): 0%
  Population Mitochondria Different-Phenotype (%): 75% and 86%
  Population Mitotic Cells (%): 52% and 49%
  Population Normal (%): 88% and 83%
  Population Pyknosed Nuclei (%): 24% and 27%
  Population Tubulin-Different-Phenotype (%): 81% and 66%
  Total Cell Count: 368 and 331
HEK-293T; [3]
  Population Apoptotic (%): 33% and 36%
  Population Fragmented Nuclei (%): 9% and 4%
  Population Healthy Nuclei (%): 81% and 82%
  Population Hoechst High Intensity Objects (%): 4% and 5%
  Population Membrane Permeable-Phenotype (%): 0% and 1%
  Population Mitochondria Different-Phenotype (%): 25% and 42%
  Population Mitotic Cells (%): 66% and 63%
  Population Normal (%): 95% and 94%
  Population Pyknosed Nuclei (%): 9% and 13%
  Population Tubulin-Different-Phenotype (%): 19% and 17%
  Total Cell Count: 646 and 327
HEK-293T; [4]
  Population Apoptotic (%): 34% and 76%
  Population Fragmented Nuclei (%): 7% and 8%
  Population Healthy Nuclei (%): 72% and 67%
  Population Hoechst High Intensity Objects (%): 9% and 22%
  Population Membrane Permeable-Phenotype (%): 0%
  Population Mitochondria Different-Phenotype (%): 67% and 85%
  Population Mitotic Cells (%): 65% and 23%
  Population Normal (%): 90% and 77%
  Population Pyknosed Nuclei (%): 19% and 23%
  Population Tubulin-Different-Phenotype (%): 67% and 71%
  Total Cell Count: 419 and 328
HEK-293T; [5]
  Population Apoptotic (%): 25% and 31%
  Population Fragmented Nuclei (%): 14% and 11%
  Population Healthy Nuclei (%): 78% and 79%
  Population Hoechst High Intensity Objects (%): 3% and 7%
  Population Membrane Permeable-Phenotype (%): 0%
  Population Mitochondria Different-Phenotype (%): 17% and 20%
  Population Mitotic Cells (%): 74% and 68%
  Population Normal (%): 96% and 92%
  Population Pyknosed Nuclei (%): 6% and 9%
  Population Tubulin-Different-Phenotype (%): 15% and 17%
  Total Cell Count: 985 and 454
HEK-293T; [6]
  Population Apoptotic (%): 56% and 66%
  Population Fragmented Nuclei (%): 12%
  Population Healthy Nuclei (%): 77% and 67%
  Population Hoechst High Intensity Objects (%): 10% and 19%
  Population Membrane Permeable-Phenotype (%): 1% and 0%
  Population Mitochondria Different-Phenotype (%): 67% and 76%
  Population Mitotic Cells (%): 43% and 33%
  Population Normal (%): 89% and 80%
  Population Pyknosed Nuclei (%): 10% and 19%
  Population Tubulin-Different-Phenotype (%): 58% and 56%
  Total Cell Count: 548 and 371
Fibroblast; [1]
  Population Apoptotic (%): 31% and 38%
  Population Fragmented Nuclei (%): 16% and 20%
  Population Healthy Nuclei (%): 56% and 38%
  Population Hoechst High Intensity Objects (%): 2% and 10%
  Population Membrane Permeable-Phenotype (%): 0% and 8%
  Population Mitochondria Different-Phenotype (%): 4%
  Population Mitotic Cells (%): 68% and 62%
  Population Normal (%): 97% and 89%
  Population Pyknosed Nuclei (%): 26% and 40%
  Population Tubulin-Different-Phenotype (%): 34% and 61%
  Total Cell Count: 135 and 137
Fibroblast; [2]
  Population Apoptotic (%): 41% and 18%
  Population Fragmented Nuclei (%): 11% and 26%
  Population Healthy Nuclei (%): 40% and 31%
  Population Hoechst High Intensity Objects (%): 3% and 11%
  Population Membrane Permeable-Phenotype (%): 1% and 8%
  Population Mitochondria Different-Phenotype (%): 8%
  Population Mitotic Cells (%): 58% and 82%
  Population Normal (%): 96% and 88%
  Population Pyknosed Nuclei (%): 48% and 42%
  Population Tubulin-Different-Phenotype (%): 86% and 94%
  Total Cell Count: 149 and 133
Fibroblast; [3]
  Population Apoptotic (%): 34% and 50%
  Population Fragmented Nuclei (%): 18% and 26%
  Population Healthy Nuclei (%): 62% and 44%
  Population Hoechst High Intensity Objects (%): 2% and 10%
  Population Mitochondria Different-Phenotype (%): 4% and 5%
  Population Mitotic Cells (%): 65% and 50%
  Population Normal (%): 97% and 89%
  Population Pyknosed Nuclei (%): 18% and 29%
  Population Tubulin-Different-Phenotype (%): 24% and 70%
  Total Cell Count: 140 and 128
